Experimental data from different studies.
Each line is one published result; the experiments were not run side by side.

CCc1cc(OC)c2nccc(N3CCc4c(cc(Cn5ccnc5)cc4-c4cn(C)nc4C(F)(F)F)C3=O)c2c1  AUC(0-inf) (male Sprague-Dawley rat; plasma; intravenous; 3 mg/kg): 955 ng·h/mL
Oc1cc(O)cc(-c2cc3ccc(O)cc3o2)c1  AUC(0-inf) (male rat; plasma; intravenous; 5 mg/kg): 932 ng·h/mL
O=C(Nc1cc(F)c(F)c(F)c1)c1ccc(F)c(S(=O)(=O)NCc2cccc(B(O)O)c2)c1  AUC(0-inf) (male Sprague-Dawley rat; plasma; intravenous; 2 mg/kg): 246 ng·h/mL
CCc1cc(C(=O)NC)c2nccc(N3CCc4c(cc(Cn5ccnc5)cc4-c4cn(C)nc4C(F)(F)F)C3=O)c2c1  AUC(0-inf) (male Sprague-Dawley rat; plasma; oral; 100 mg/kg): 117000 ng·h/mL
COc1cc2c3c(n(CCCN4CCOCC4)c(=O)c2cc1OC)-c1cc2c(cc1C3=O)OCO2  AUC(0-inf) (male Fischer 344 rat; plasma; intravenous; 24 mg/m²; single dose): 421 ng·h/mL
COCCOC(=O)C1=C(C)NC(C)=C(C(=O)OC(C)C)C1c1cccc([N+](=O)[O-])c1 (centres unmarked)  AUC(0-inf) (male Sprague-Dawley rat; plasma; intravenous; 3 mg/kg): 573 ng·h/mL
CCOC(=O)[C@@]12C[C@@H]1[C@@H](n1ccc3c(NC)nc(C#Cc4ccc(Cl)s4)nc31)[C@H](O)[C@@H]2O  AUC(0-inf) (male Sprague-Dawley rat; plasma; oral; 10 mg/kg): 371 ng·h/mL
Cc1c(-c2ccccc2)cccc1N1C(=O)c2cc(CN[C@H](C(=O)O)C(C)O)c(OCc3cccc(C#N)c3)cc2C1=O (some centres unmarked)  AUC(0-inf) (Sprague-Dawley rat; plasma; oral; 50 mg/kg): 100 ng·h/mL
COc1nc(-c2cc(C)c(N[C@@H](C)c3cc(F)cc(F)c3)nn2)ccc1-n1cnc(C)c1  AUC(0-inf) (male Sprague-Dawley rat; plasma; intravenous; 1 mg/kg; single dose): 6710 ng·h/mL
O=C(Nc1ccc(-c2nc(-c3ccc(Cl)cc3)no2)cc1)C1CC(=O)N(Cc2ccco2)C1 (centres unmarked)  AUC(0-inf) (male Wistar rat; brain; intraperitoneal; 10 mg/kg): 12500 ng·h/mL
COc1ccc2c(Cc3ccccc3F)c3[n+](cc2c1OC)CCc1cc2c(cc1-3)OCO2.[Br-]  AUC(0-inf) (rat; plasma; intravenous; 5 mg/kg): 125 ng·h/mL
Oc1c(Br)cc(Cl)c2cccnc12  AUC(0-inf) (Sprague-Dawley rat; plasma; subcutaneous; 10 mg/kg): 5300 ng·h/mL
COc1ccc(C(C)=O)c(O)c1  AUC(0-inf) (male Sprague-Dawley rat; plasma; oral; 100 mg/kg): 38600 ng·h/mL
COc1ccc2c(Cc3ccccc3F)c3n(c(=O)c2c1OC)CCc1cc2c(cc1-3)OCO2  AUC(0-inf) (rat; plasma; intravenous; 5 mg/kg): 22700 ng·h/mL
